Measurements as given in ChEMBL document CHEMBL5107950, “Structure-based design of haloperidol analogues as inhibitors of acetyltransferase Eis from Mycobacterium tuberculosis to overcome kanamycin resistance” (RSC Med Chem, 2021).
Converted amounts (≈) assume the structure as drawn.

What was measured:
[1] = target: T1, N-acetyltransferase Eis (Mycobacterium tuberculosis (strain ATCC 25618 / H37Rv), UniProt P9WFK7); assay: Inhibition of Mycobacterium tuberculosis Eis assessed as Eis-mediated kanamycin acetylation preincubated for 10 mins followed by substrate addition and measured for 2 to 5 mins using acetyl-CoA as substrate in presence of kanamycin by UV-Vis spectroscopy analysis
T1 sequence (P9WFK7 whole entry): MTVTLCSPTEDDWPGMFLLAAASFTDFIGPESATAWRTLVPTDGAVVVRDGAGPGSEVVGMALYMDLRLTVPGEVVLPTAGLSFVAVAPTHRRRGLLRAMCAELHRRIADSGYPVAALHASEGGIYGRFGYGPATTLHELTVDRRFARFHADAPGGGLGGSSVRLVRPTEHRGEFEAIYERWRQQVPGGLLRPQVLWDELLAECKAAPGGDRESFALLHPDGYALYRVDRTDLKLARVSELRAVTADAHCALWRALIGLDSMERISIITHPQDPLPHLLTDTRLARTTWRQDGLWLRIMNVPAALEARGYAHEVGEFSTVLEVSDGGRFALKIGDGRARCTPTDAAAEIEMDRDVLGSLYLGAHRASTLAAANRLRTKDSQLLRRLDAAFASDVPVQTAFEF
How it was run: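 Recombinant Eis (1 µM) mixed with KAN (400 µM) in 50 mM Tris-HCl pH 8.0 and preincubated 10 min with 5-fold serially diluted inhibitor (10% DMSO in buffer). Reaction started with AcCoA and DTNB (2 mM each, as added). Absorbance read every 30 s for 20 min. Initial rates (first 2-5 min) fitted to Hill plot for IC50. At least triplicate.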

[2] = test system: Mycolicibacterium smegmatis; assay: Antibacterial activity against Mycobacterium smegmatis mc2 155 assessed as inhibition of bacterial growth incubated upto 3 weeks hrs by resazurin dye based double-dilution method; type: functional; conditions: mc2 155, 504 h
How it was run: (§1)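 Double-dilution broth MIC. Media: M. smegmatis, Mueller-Hinton; M. abscessus, 7H9 + 0.05% Tween80 + 0.4% glycerol; mc²6230, 7H9 + 0.05% tyloxapol, 0.5% glycerol, 10% OADC, 0.2% casamino acids, 24 µg/mL pantothenate; other mycobacteria, 7H9 + 0.05% Tween80, 0.4% glycerol, 10% ADC. Inoculum from agar set to 0.5 McFarland, then diluted 1:100.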

[3] = test system: Mycobacteroides abscessus; assay: Antibacterial activity against Mycobacterium abscessus ATCC 19977 assessed as inhibition of bacterial growth incubated upto 3 weeks hrs by resazurin dye based double-dilution method; type: functional; conditions: ATCC 19977, 504 h; how it was run: as §1
[4] = test system: Mycobacterium intracellulare; assay: Antibacterial activity against Mycobacterium intracellulare ATCC 13950 assessed as inhibition of bacterial growth incubated upto 3 weeks hrs by resazurin dye based double-dilution method; type: functional; conditions: ATCC 13950, 504 h; how it was run: as §1
[5] = test system: Mycobacterium avium; assay: Antibacterial activity against Mycobacterium avium ATCC 25921 assessed as inhibition of bacterial growth incubated upto 3 weeks hrs by resazurin dye based double-dilution method; type: functional; conditions: ATCC 25921, 504 h; how it was run: as §1
[6] = test system: Mycobacterium tuberculosis; assay: Antibacterial activity against Mycobacterium tuberculosis H37Ra ATCC NRS22 assessed as inhibition of bacterial growth incubated upto 3 weeks hrs by resazurin dye based double-dilution method; type: functional; conditions: H37Ra ATCC NRS22, 504 h; how it was run: as §1

Compound: CC1CC(C)CN(CCCC(=O)c2ccc(C(C)(C)C)cc2)C1 (stereo unspecified)
- IC50 [1]: 200 µM
- MIC [2]: 62.5 µM (≈ 19.7 µg/mL)
- MIC [3]: 62.5 µM (≈ 19.7 µg/mL)
- MIC [4]: 62.5 µM (≈ 19.7 µg/mL)
- MIC [5]: 62.5 µM (≈ 19.7 µg/mL)
- MIC [6]: 31.3 µM (≈ 9.88 µg/mL)

Compound: CC1CCCCN1CCCOc1ccc(F)cc1 (stereo unspecified)
- IC50 [1]: > 200 µM
- MIC [2]: 15.6 µM (≈ 3.92 µg/mL)
- MIC [3]: > 62.5 µM
- MIC [4]: 7.8 µM (≈ 1.96 µg/mL)
- MIC [5]: 15.6 µM (≈ 3.92 µg/mL)
- MIC [6]: 7.8 µM (≈ 1.96 µg/mL)

Compound: O=C(CCCN1CCCCC1)c1ccc(F)cc1 [PRIMAPERONE]
- IC50 [1]: 0.62 µM
- MIC [2]: > 62.5 µM
- MIC [3]: > 62.5 µM
- MIC [4]: > 62.5 µM
- MIC [5]: > 62.5 µM
- MIC [6]: > 62.5 µM

Compound: O=C(CCCN1CC=C(n2c(=O)[nH]c3ccccc32)CC1)c1ccc(F)cc1 [DROPERIDOL]
- IC50 [1]: 12.2 µM
- MIC [2]: > 62.5 µM
- MIC [3]: > 62.5 µM
- MIC [4]: > 62.5 µM
- MIC [5]: > 62.5 µM
- MIC [6]: 31.3 µM (≈ 11.9 µg/mL)

Compound: O=C(CCCN1CCC(c2ccc(Cl)cc2)CC1)c1ccc(F)cc1
- IC50 [1]: 1.1 µM
- MIC [2]: > 62.5 µM
- MIC [3]: > 62.5 µM
- MIC [4]: 31.3 µM (≈ 11.3 µg/mL)
- MIC [5]: > 62.5 µM
- MIC [6]: 62.5 µM (≈ 22.5 µg/mL)

Compound: CCc1ccc(C(=O)CCCN2CCC(O)(c3ccc(Cl)cc3)CC2)cc1
- IC50 [1]: 40 µM
- MIC [2]: 15.6 µM (≈ 6.02 µg/mL)
- MIC [3]: 62.5 µM (≈ 24.1 µg/mL)
- MIC [4]: 15.6 µM (≈ 6.02 µg/mL)
- MIC [5]: 62.5 µM (≈ 24.1 µg/mL)
- MIC [6]: 15.6 µM (≈ 6.02 µg/mL)

Compound: CC1CC(C)CN(CCCOc2ccc(F)cc2)C1 (stereo unspecified)
- IC50 [1]: 42 µM
- MIC [2]: 62.5 µM (≈ 16.6 µg/mL)
- MIC [3]: > 62.5 µM
- MIC [4]: > 62.5 µM
- MIC [5]: > 62.5 µM
- MIC [6]: 62.5 µM (≈ 16.6 µg/mL)

Compound: Cc1ccc(S(=O)(=O)N2CCC(O)(c3ccc(Cl)cc3)CC2)cc1
- IC50 [1]: > 200 µM
- MIC [2]: > 62.5 µM
- MIC [3]: > 62.5 µM
- MIC [4]: > 62.5 µM
- MIC [5]: > 62.5 µM
- MIC [6]: > 62.5 µM

Compound: Cc1ccc(C(=O)CCCN2CCC(O)(c3ccc(Cl)cc3)CC2)cc1
- IC50 [1]: 100 µM
- MIC [2]: 62.6 µM (≈ 23.3 µg/mL)
- MIC [3]: > 62.5 µM
- MIC [4]: > 62.5 µM
- MIC [5]: > 62.5 µM
- MIC [6]: 31.3 µM (≈ 11.6 µg/mL)

Compound: O=C(CCCN1CCC(O)CC1)c1ccc(F)cc1
- IC50 [1]: 0.69 µM
- MIC [2]: > 62.5 µM
- MIC [3]: > 62.5 µM
- MIC [4]: > 62.5 µM
- MIC [5]: > 62.5 µM
- MIC [6]: > 62.5 µM

Compound: N=C(N)NCCCC(=O)c1ccc(F)cc1
- IC50 [1]: 1.1 µM
- MIC [2]: > 62.5 µM
- MIC [3]: > 62.5 µM
- MIC [4]: > 62.5 µM
- MIC [5]: > 62.5 µM
- MIC [6]: 31.3 µM (≈ 6.99 µg/mL)

Compound: NNC(=O)c1ccncc1 [ISONIAZID]
- MIC [2]: 3.9 µM (≈ 0.535 µg/mL)
- MIC [3]: > 62.5 µM
- MIC [4]: 3.9 µM (≈ 0.535 µg/mL)
- MIC [5]: 62.5 µM (≈ 8.57 µg/mL)
- MIC [6]: ≤ 1 µM

Compound: CC(=O)CCCN1CCC(O)(c2ccc(Cl)cc2)CC1
- IC50 [1]: 40 µM
- MIC [2]: > 62.5 µM
- MIC [3]: > 62.5 µM
- MIC [4]: > 62.5 µM
- MIC [5]: > 62.5 µM
- MIC [6]: > 62.5 µM

Compound: O=C(CCCN1CCC(O)(c2ccccc2)CC1)c1ccc(F)cc1
- IC50 [1]: 0.85 µM
- MIC [2]: > 62.5 µM
- MIC [3]: > 62.5 µM
- MIC [4]: > 62.5 µM
- MIC [5]: > 62.5 µM
- MIC [6]: > 62.5 µM

Compound: CC(C)c1ccc(C(=O)CCCN2CCC(O)(c3ccc(Cl)cc3)CC2)cc1
- IC50 [1]: > 200 µM
- MIC [2]: 15.6 µM (≈ 6.24 µg/mL)
- MIC [3]: 31.3 µM (≈ 12.5 µg/mL)
- MIC [4]: 7.8 µM (≈ 3.12 µg/mL)
- MIC [5]: > 62.5 µM
- MIC [6]: 7.8 µM (≈ 3.12 µg/mL)

Compound: O=C(CN1CCC(O)(c2ccc(Cl)cc2)CC1)c1ccc(F)cc1
- IC50 [1]: 100 µM
- MIC [2]: > 62.5 µM
- MIC [3]: > 62.5 µM
- MIC [4]: > 62.5 µM
- MIC [5]: > 62.5 µM
- MIC [6]: > 62.5 µM

Compound: Fc1ccc(OCCCN2CCC(c3ccccc3)CC2)cc1
- IC50 [1]: 14 µM
- MIC [2]: > 62.5 µM
- MIC [3]: 62.5 µM (≈ 19.6 µg/mL)
- MIC [4]: 62.5 µM (≈ 19.6 µg/mL)
- MIC [5]: > 62.5 µM
- MIC [6]: 31.3 µM (≈ 9.81 µg/mL)
